Data set [1] relates to breast cancer cells MCF-7. In words: MTT antiproliferative assay, MCF-7 under normoxia and hypoxia. The class given is cell-based, human. The note with it: for IC50: Homo sapiens; for HCR, hypoxic cytotoxicity ratio: IC50(N)/IC50(H): MCF-7; for antiproliferative activity, in words: MCF-7, Table 3. Summed up:
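MTT assay on MCF-7 cells grown in high-glucose DMEM with 10% FBS, penicillin and streptomycin at 37 °C and 5% CO2. Cells were seeded at 40 000 per well, and test compound (10 mM DMSO stock) was added after 24 h; controls got solvent. Cells were kept under normoxia (21% O2) or hypoxia (1% O2). IC50 is mean ± S.D. of 3 experiments; HCR = IC50(N)/IC50(H).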
For orientation: Formazan colour is commonly taken as a measure of viable cells.

The subject of a further data set is NCI-H1975. In words: Antiproliferative assay, NCI-H1975. To be noted: Homo sapiens, NCI-H1975, read-out: IC50 NCI-H1975. It counts as cell-based.
Another data set addresses hCA IX (Homo sapiens, UniProt Q16790). In words: biochemical. It counts as biochemical.
For a further data set, the system named is LN229. The experiment in a line: Antiproliferative assay, LN229. It counts as cell-based. To be noted: Homo sapiens, LN-229, read-out: IC50 LN229.
Another data set addresses hCA I (Homo sapiens, UniProt P00915). In words: Stopped flow CO2 hydrase assay, hCA I. It counts as biochemical.
In a further data set the test system is DND-41. The experiment in a line: Antiproliferative assay, DND-41. It counts as cell-based. To be noted: Homo sapiens, DND41, read-out: IC50 DND-41.
The subject of another data set is HL-60. In words: Antiproliferative assay, HL-60. The note with it: Homo sapiens, HL-60, read-out: IC50 HL-60. It counts as cell-based.
The subject of another data set is Z138. The experiment in a line: Antiproliferative assay, Z138. The class given is cell-based. The note with it: Homo sapiens, Z-138, read-out: IC50 Z138.
A further data set has as its system K562. In words: Antiproliferative assay, K562. It counts as cell-based. To be noted: Homo sapiens, K562, read-out: IC50 K562.
In a further data set the test system is HCT-116. In words: Antiproliferative assay, HCT-116. The class given is cell-based. The note with it: Homo sapiens, HCT-116, read-out: IC50 HCT-116.
The test system of a further data set is Capan-1. The experiment in a line: Antiproliferative assay, Capan-1. It counts as cell-based. The note with it: Homo sapiens, CAPAN-1, read-out: IC50 Capan-1.
The target of another data set is hCA II (Homo sapiens, UniProt P00918). The experiment in a line: Stopped flow CO2 hydrase assay, hCA II. The class given is biochemical.
Data set [2] has as its system panel of tumor cell lines. The experiment in a line: Antiproliferative activity over the panel of tumor cell lines. The class given is cell-based, human.
In another data set the target is hCA XII (Homo sapiens, UniProt O43570). The experiment in a line: Stopped flow CO2 hydrase assay, hCA XII. It counts as biochemical.

Like-named read-outs stand apart in the source and are kept apart here.

hCA I, sequence (P00915 whole entry): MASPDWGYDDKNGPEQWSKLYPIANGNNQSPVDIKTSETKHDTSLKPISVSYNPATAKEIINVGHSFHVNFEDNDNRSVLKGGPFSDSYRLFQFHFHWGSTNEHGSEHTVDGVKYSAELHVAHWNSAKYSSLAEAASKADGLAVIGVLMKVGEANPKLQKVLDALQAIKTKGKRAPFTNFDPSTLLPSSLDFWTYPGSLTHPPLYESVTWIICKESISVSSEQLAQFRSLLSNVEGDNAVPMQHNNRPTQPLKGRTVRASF
hCA XII, sequence (O43570 25-354): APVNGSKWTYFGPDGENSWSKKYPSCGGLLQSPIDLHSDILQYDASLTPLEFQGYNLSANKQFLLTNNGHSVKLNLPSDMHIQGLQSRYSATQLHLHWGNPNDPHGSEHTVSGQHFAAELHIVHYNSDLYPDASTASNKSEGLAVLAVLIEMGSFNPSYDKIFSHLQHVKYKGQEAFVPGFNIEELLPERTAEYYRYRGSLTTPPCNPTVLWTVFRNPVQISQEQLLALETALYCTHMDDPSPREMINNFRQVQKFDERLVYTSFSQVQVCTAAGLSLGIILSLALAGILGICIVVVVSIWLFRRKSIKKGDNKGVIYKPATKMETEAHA

The IC50 is the midpoint of a concentration-inhibition curve. With `Nc1n[n+]([O-])c2ccccc2[n+]1[O-]` [TPZ, Tirapazamine, reference compound], the IC50 was determined as 4.5 ± 1.1 µM in [1] (MCF7, read-out: IC50 H) and 24.2 ± 3.3 µM in data set [1] (MCF7, read-out: IC50 N). Moreover, in data set [1], the “HCR, hypoxic cytotoxicity ratio: IC50(N)/IC50(H)” value (“HCR, hypoxic cytotoxicity ratio” below) worked out at 5.4.
By Ki is commonly meant a measure of affinity in units of concentration, obtained from inhibition or displacement. Regarding `N#Cc1c(-c2cccs2)[n+]([O-])c2cc(S(N)(=O)=O)ccc2[n+]1[O-]` [Compound 7d, 6-Sulfamoyl-3-(thiophen-2-yl)quinoxaline-2-carbonitrile 1,4-dioxide], the IC50 is over 100 µM in the data set on NCI-H1975; 98.8 ± 4.9 µM with LN229; 44.8 ± 2.2 µM with DND-41; 72.4 ± 3.6 µM in the data set with HL-60; over 100 µM in the data set with Z138; over 25 µM in data set [1] (MCF7, read-out: IC50 H). The half-inhibitory concentration (IC50) in data set [1] (MCF7, read-out: IC50 N) is over 25 µM; in the data set with K562, over 100 µM; with HCT-116 it was over 100 µM; in the data set on Capan-1 it was over 100 µM. Besides, the “activity against CA IX, in words” value at hCA IX is listed as “complete loss of activity”. In addition, the Ki on hCA IX (read-out: Ki hCA IX, mean from three experiments, stopped flow CO2 hydrase assay) is over 10 µM; on hCA I (read-out: Ki hCA I, mean from three experiments, stopped flow CO2 hydrase assay) it was 0.0417 ± 0.002 µM; at hCA II (read-out: Ki hCA II, mean from three experiments, stopped flow CO2 hydrase assay) it was 0.0042 ± 0.0001 µM. Also, the “antiproliferative activity, in words” value in [1] is on record as “complete loss of activity”.
Turning to `COc1cc([C@@H]2c3cc4c(cc3[C@@H](O[C@@H]3O[C@@H]5CO[C@@H](C)O[C@H]5[C@H](O)[C@H]3O)[C@H]3COC(=O)[C@H]23)OCO4)cc(OC)c1O` [Etoposide, etoposide, reference compound], the concentration for half-maximal inhibition (IC50) was 1.1 ± 0.1 µM with NCI-H1975; 1.7 ± 0.1 µM in the data set on LN229; 0.29 ± 0.01 µM with DND-41; 0.7 ± 0.04 µM in the data set with HL-60; 0.3 ± 0.02 µM with Z138; 0.13 to 2.3 µM in [2] (Homo sapiens, read-out: IC50 range over the tested tumor cell lines). The IC50 in the data set on K562 came to 1.2 ± 0.06 µM; with HCT-116, 2.3 ± 0.1 µM; in the data set on Capan-1, 0.13 ± 0.01 µM.
Turning to `N#Cc1c(-c2ccco2)[n+]([O-])c2cc(S(N)(=O)=O)ccc2[n+]1[O-]` [Compound 7c, 3-(Furan-2-yl)-6-sulfamoylquinoxaline-2-carbonitrile 1,4-dioxide], the IC50 in the data set on NCI-H1975 was over 100 µM; in the data set with LN229 it was over 100 µM; in the data set with DND-41, over 100 µM; in the data set with HL-60, over 100 µM; in the data set on Z138 it was over 100 µM; in [1] (MCF7, read-out: IC50 H), over 25 µM. The IC50 in data set [1] (MCF7, read-out: IC50 N) is over 25 µM; in the data set on K562, over 100 µM; in the data set on HCT-116, over 100 µM; in the data set on Capan-1, over 100 µM. In addition, the Ki was over 10 µM on hCA IX, over 10 µM on hCA XII, 0.038 ± 0.0011 µM at hCA I and 0.0044 ± 0.0002 µM on hCA II. The “activity against CA IX, in words” value on hCA IX was “complete loss of activity”. The “activity against CA XII, in words” value on hCA XII is “inactive”. In addition, in [1], the “antiproliferative activity, in words” value is “complete loss of activity”.
Take `CC(=O)c1c(C)[n+]([O-])c2ccc(S(N)(=O)=O)cc2[n+]1[O-]` [Compound 8g, 2-Acetyl-3-methyl-7-sulfamoylquinoxaline 1,4-dioxide]: the IC50 in [1] (MCF7, read-out: IC50 H) amounted to 2.8 ± 0.4 µM; in [1] (MCF7, read-out: IC50 N), 11.7 ± 1.2 µM. The “HCR, hypoxic cytotoxicity ratio” value in data set [1] worked out at 4.2.
As for `CCOC(=O)c1c(C)[n+]([O-])c2cc(S(N)(=O)=O)ccc2[n+]1[O-]` [Compound 7f, 2-(Ethoxycarbonyl)-3-methyl-6-sulfamoylquinoxaline 1,4-dioxide], the IC50 in the data set with NCI-H1975 turned out to be 33.3 ± 1.7 µM; with LN229 it was 35.9 ± 1.8 µM; in the data set on DND-41, 10.3 ± 0.5 µM; in the data set with HL-60 it was 32.6 ± 1.6 µM; with Z138, 3.3 ± 1.7 µM; in [1] (MCF7, read-out: IC50 H), 4.3 ± 0.3 µM. Further, the IC50 in [1] (MCF7, read-out: IC50 N) came to 10.5 ± 1.2 µM; in the data set on K562, 26 ± 1.3 µM; in the data set on HCT-116, 2.7 ± 0.1 µM; in the data set on Capan-1, 1.7 ± 0.1 µM. Moreover, the Ki at hCA IX was over 10 µM; on hCA XII, 0.0564 ± 0.004 µM; at hCA I it was 0.063 ± 0.0031 µM; on hCA II it was 0.008 ± 0.0003 µM. For the same molecule, the “activity against CA IX, in words” value at hCA IX is on record as “did not exhibit any inhibitory activity”. Further, in data set [2] (Table 4 cell lines), the “enhancement of tumor cell growth inhibition compared to compound 7e” value was 1.4–40 times. Besides, in data set [1], the “HCR, hypoxic cytotoxicity ratio” value is recorded as 2.4.
For `N#Cc1c(-c2ccccc2)[n+]([O-])c2cc(S(N)(=O)=O)ccc2[n+]1[O-]` [Compound 7a, 3-Phenyl-6-sulfamoylquinoxaline-2-carbonitrile 1,4-dioxide], the IC50 with NCI-H1975 is 19.9 ± 0.9 µM; in the data set with LN229, 38.8 ± 1.9 µM; in the data set on DND-41 it was 0.8 ± 0.05 µM; with HL-60, 2.3 ± 0.1 µM; with Z138 it was 8.7 ± 0.4 µM; in data set [1] (MCF7, read-out: IC50 H), 0.9 ± 0.3 µM. Moreover, the IC50 stood at 3.5 ± 0.2 µM in [1] (MCF7, read-out: IC50 N); 10.8 ± 0.5 µM in the data set on K562; 47.9 ± 2.3 µM with HCT-116; 7.5 ± 0.4 µM in the data set on Capan-1. For the same molecule, the Ki on hCA IX is 2.4 ± 0.096 µM; at hCA XII, 0.089 ± 0.007 µM; at hCA I, 0.0491 ± 0.003 µM; on hCA II, 0.0027 ± 0.0002 µM. Further, the “HCR, hypoxic cytotoxicity ratio” value in [1] is listed as 3.9.
Regarding `N#Cc1c(-c2ccccc2)[n+]([O-])c2ccc(S(N)(=O)=O)cc2[n+]1[O-]` [Compound 8a, 3-Phenyl-7-sulfamoylquinoxaline-2-carbonitrile 1,4-dioxide], the Ki at hCA IX was over 10 µM; at hCA XII, 0.111 ± 0.0097 µM; on hCA I, 0.0607 ± 0.0026 µM; at hCA II, 0.0044 ± 0.0001 µM. Further, the IC50 in data set [1] (MCF7, read-out: IC50 H) worked out at 1.3 ± 0.3 µM; in data set [1] (MCF7, read-out: IC50 N) it was 4.8 ± 0.2 µM. Also, the “HCR, hypoxic cytotoxicity ratio” value in [1] turned out to be 3.7.
As for `N#Cc1c(-c2ccc(Cl)cc2)[n+]([O-])c2ccc(S(N)(=O)=O)cc2[n+]1[O-]` [Compound 8b, 3-(4-Chlorophenyl)-7-sulfamoylquinoxaline-2-carbonitrile 1,4-dioxide], the inhibitory constant (Ki) on hCA IX is over 10 µM; at hCA XII it was 0.133 ± 0.012 µM; at hCA I it was 0.0403 ± 0.0031 µM; at hCA II, 0.005 ± 0.0004 µM.
Consider `CCOC(=O)c1c(-c2ccccc2)[n+]([O-])c2cc(S(N)(=O)=O)ccc2[n+]1[O-]` [Compound 7e, 2-(Ethoxycarbonyl)-3-phenyl-6-sulfamoylquinoxaline 1,4-dioxide], for which the half-maximal inhibitory concentration (IC50) in the data set on NCI-H1975 was 47.4 ± 2.3 µM; in the data set with LN229, 87 ± 4.3 µM; with DND-41, 28.2 ± 1.4 µM; in the data set on HL-60 it was 52.7 ± 2.6 µM; in the data set with Z138, 15.3 ± 0.8 µM; in data set [1] (MCF7, read-out: IC50 H), 0.9 ± 0.06 µM. For the same molecule, the IC50 was 4 ± 0.6 µM in data set [1] (MCF7, read-out: IC50 N); 52.6 ± 2.1 µM in the data set with K562; over 100 µM in the data set with HCT-116; 6 ± 0.3 µM in the data set with Capan-1. Moreover, the Ki on hCA IX amounted to 0.257 ± 0.014 µM; at hCA XII, 0.252 ± 0.014 µM; on hCA I, 0.0424 ± 0.0019 µM; on hCA II it was 0.0054 ± 0.0003 µM. The “HCR, hypoxic cytotoxicity ratio” value in [1] is 4.7.
Regarding `COc1cccc2c1C(=O)c1c(O)c3c(c(O)c1C2=O)C[C@@](O)(C(=O)CO)C[C@@H]3O[C@H]1C[C@H](N)[C@H](O)[C@H](C)O1` [DOXO, doxorubicin, reference compound], the IC50 in [1] (MCF7, read-out: IC50 H) came to 0.4 ± 0.03 µM; in data set [1] (MCF7, read-out: IC50 N), 0.3 ± 0.03 µM. Also, in data set [1], the “HCR, hypoxic cytotoxicity ratio” value is 0.7.

These data come from publication PMC11265520 (RSC Advances, 2024).
